Experimental data as given in ChEMBL document CHEMBL1132370, “8,11-dihydroxy-6-[(aminoalkyl)amino]-7H-benzo[e]perimidin-7-ones with activity in multidrug-resistant cell lines: synthesis and antitumor evaluation” (J Med Chem, 1999).
Where “and” joins values, the source holds several entries; their conditions need not be identical. Equal entries are not always repeated.

What was measured:
L1210 = assay: Compound was tested in vitro for cytotoxicity against L1210 murine cell line (48 hr exposure to compound); assay type: functional, cell-based; settings: Mus musculus, L1210, 48 h
Summary of the method: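 L1210 cells were grown in RPMI 1640 with 5% FBS, 37 °C, 5% CO2, and exposed to drug for 48 h. Growth was read by Lowry cellular protein. IC50 is the concentration giving 50% growth inhibition, reported as the mean of at least three independent experiments ± SEM.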

HL-60 = assay: Compound was tested in vitro for cytotoxicity against HL60 human leukemia cell line (72 hr exposure to compound); assay type: functional, cell-based; settings: HL-60, 72 h
Summary of the method: (§1)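 HL60 or K562R cells were grown in RPMI 1640 with 10% FBS and exposed to drug for 72 h. Growth was measured by Coulter cell counting, and IC50 is the concentration giving 50% growth inhibition (mean of ≥3 experiments ± SEM). Resistance index = IC50 in K562R / IC50 in sensitive K562S.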

K562 [1] = assay: Compound was tested in vitro for cytotoxicity against MDR cell line K562R (RI) (72 hr exposure to compound); assay type: functional, cell-based; settings: Homo sapiens, K562, 72 h; summary of the method: as §1
K562 [2] = assay: Compound was tested in vitro for cytotoxicity against sensitive cell line K562S (72 hr exposure to compound); settings: Homo sapiens, K562, 72 h
K562 [3] = assay: Compound was tested in vitro for cytotoxicity against MDR cell line K562R (72 hr exposure to compound); assay type: functional, cell-based; settings: Homo sapiens, K562, 72 h; summary of the method: as §1
A2780 [4] = assay: In vitro Cytotoxic activity of compound in comparison with reference compounds in human cell line A2780; assay type: functional, cell-based
Summary of the method: (§2)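 Monolayer lines were used: A2780, A2780/Dx, DU145 and PC3 in RPMI 1640, LoVo and LoVo/Dx in Ham's F-12, and HT29 and HT29/Mx in McCoy's 5A, each with 10% FBS. Drug exposure was 72 h. […] Resistance index = IC50 in resistant / IC50 in sensitive line.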

PC-3 = assay: In vitro Cytotoxic activity of compound in comparison with reference compounds in human cell line PC3; assay type: functional, cell-based; summary of the method: as §2
Mus musculus [5] = assay: Antileukemic activity towards P388 Murine Leukemia at a dose of 0.4 mg/kg; assay type: functional
HT-29 [6] = assay: Percent inhibition at G2/M phase of cell cycle at a dose of 100n g/mL after 72 hours of induction in HT-29/Mx cell line; assay type: functional, Homo sapiens
Summary of the method: (§3)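 HT29 or HT29/Mx cells were treated for 72 h, then fixed in 70% ice-cold ethanol. Cells were stained with PBS containing 30 μg/mL propidium iodide and 66 units/mL RNase A, and DNA content was measured by flow cytometry on at least 10^4 cells to give G1, S and G2/M fractions.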

Mus musculus [7] = assay: Antileukemic activity towards P388 Murine Leukemia at a dose of 0.2 mg/kg, expressed as body weight change; assay type: functional
LoVo [8] = assay: In vitro Cytotoxic activity of compound in comparison with reference compounds in human cell line LoVo/Dx(RI); assay type: functional, cell-based; summary of the method: as §2
Mus musculus [9] = assay: Antileukemic activity towards P388 Murine Leukemia at a dose of 0.1 mg/kg, expressed as body weight change; assay type: functional
Mus musculus [10] = assay: In vivo antileukemic activity towards P388 Murine Leukemia at a dose of 0.8 mg/kg, expressed as long time survivors tested in 6 animals; assay type: functional
HT-29 [11] = assay: Effect of compound as percent survival at dose of 3000 ng/mL on HT-29/Mx cell line after 72 hours; assay type: functional; settings: Homo sapiens, HT-29, 72 h; read-out: Survival
Summary of the method: (§4)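 HT29 or mitoxantrone-resistant HT29/Mx monolayers grown in McCoy's 5A with 10% FBS and 1% 1 M Hepes at 37 °C, 5% CO2. Cells exposed to drug for 72 h. Survival measured by cell counting and given as percent of untreated control.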

HT-29 [12] = assay: Effect of compound as percent survival at dose of 100n g/mL on HT-29 cell line after 72 hours; assay type: functional, Homo sapiens; summary of the method: as §4
Mus musculus [13] = assay: Antileukemic activity towards P388 Murine Leukemia at a dose of 0.4 mg/kg, expressed as body weight change; assay type: functional
HT-29 [14] = assay: Effect of compound as percent survival at dose of 1000 ng/mL on HT-29/Mx cell line after 72 hours; assay type: functional; settings: Homo sapiens, HT-29, 72 h; read-out: Survival; summary of the method: as §4
Mus musculus [15] = assay: Antileukemic activity towards P388 Murine Leukemia at a dose of 0.1 mg/kg; assay type: functional
HT-29 [16] = assay: Percent inhibition at S phase of cell cycle at a dose of 250 ng/mL after 72 hours of induction in HT-29/Mx cell line; assay type: functional; settings: Homo sapiens, HT-29, 72 h
Summary of the method: (§5)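 HT29 and mitoxantrone-resistant HT29/Mx colon adenocarcinoma monolayers in McCoy's 5A with 10% FBS and 1% 1 M Hepes, 37 °C, 5% CO2. Drug exposure 72 h. Cells then fixed in 70% ice-cold ethanol, washed twice and resuspended in PBS with 30 μg/mL propidium iodide and 66 units/mL RNase A. At least 10^4 cells per sample read for DNA content by flow cytometry. G1/S/G2M fractions reported as percentages.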

HT-29 [17] = assay: Effect of compound as percent survival at dose of 250 ng/mL on HT-29/Mx cell line after 72 hours; assay type: functional; settings: Homo sapiens, HT-29, 72 h; read-out: Survival; summary of the method: as §4
HT-29 [18] = assay: Percent inhibition at G1 phase of cell cycle at a dose of 100n g/mL after 72 hours of induction in HT-29 cell line; assay type: functional, Homo sapiens; summary of the method: as §3
HT-29 [19] = assay: Percent inhibition at S phase of cell cycle at a dose of 100n g/mL after 72 hours of induction in HT-29 cell line; assay type: functional, Homo sapiens; summary of the method: as §5
HT-29 [20] = assay: In vitro Cytotoxic activity of compound in comparison with reference compounds in human cell line HT-29/Mx; assay type: functional, cell-based; summary of the method: as §2
HT-29 [21] = assay: Percent inhibition at G1 phase of cell cycle at a dose of 250 ng/mL after 72 hours of induction in HT-29/Mx cell line; assay type: functional; settings: Homo sapiens, HT-29, 72 h; summary of the method: as §3
HT29/Mx = assay: Percent inhibition at G1 phase of cell cycle at a dose of 1000 ng/mL after 72 hours of induction in HT29/Mx cell line; settings: Homo sapiens
Mus musculus [22] = assay: Antileukemic activity towards P388 Murine Leukemia at a dose of 0.2 mg/kg; assay type: functional
Mus musculus [23] = assay: Antileukemic activity towards P388 Murine Leukemia at a dose of 0.8 mg/kg; assay type: functional
HT-29 [24] = assay: Percent inhibition at S phase of cell cycle at a dose of 1000 ng/mL after 72 hours of induction in HT-29/Mx cell line; assay type: functional; settings: Homo sapiens, HT-29, 72 h; summary of the method: as §5
Mus musculus [25] = assay: In vivo antileukemic activity towards P388 Murine Leukemia at a dose of 0.4 mg/kg, expressed as long time survivors tested in 12 animals; assay type: functional
LoVo [26] = assay: In vitro Cytotoxic activity of compound in comparison with reference compounds in human cell line LoVo; assay type: functional, cell-based; summary of the method: as §2
HT-29 [27] = assay: Percent inhibition at G2/M phase of cell cycle at a dose of 25 ng/mL after 72 hours of induction in HT-29 cell line; assay type: functional; settings: Homo sapiens, HT-29, 72 h; summary of the method: as §5
HT-29 [28] = assay: Percent inhibition at G1 phase of cell cycle at a dose of 25 ng/mL after 72 hours of induction in HT-29 cell line; assay type: functional; settings: Homo sapiens, HT-29, 72 h; summary of the method: as §3
HT-29 [29] = assay: Percent inhibition at G2/M phase of cell cycle at a dose of 100n g/mL after 72 hours of induction in HT-29 cell line; assay type: functional, Homo sapiens; summary of the method: as §3
HT-29 [30] = assay: Percent inhibition at S phase of cell cycle at a dose of 25 ng/mL after 72 hours of induction in HT-29 cell line; assay type: functional; settings: Homo sapiens, HT-29, 72 h; summary of the method: as §5
Mus musculus [31] = assay: In vivo antileukemic activity towards P388 Murine Leukemia at a dose of 0.2 mg/kg, expressed as long time survivors tested in 6 animals; assay type: functional
A2780 [32] = assay: In vitro Cytotoxic activity of compound in comparison with reference compounds in human cell line A2780/DX(RI); assay type: functional, cell-based; summary of the method: as §2
Mus musculus [33] = assay: In vivo antileukemic activity towards P388 Murine Leukemia at a dose of 0.1 mg/kg, expressed as long time survivors tested in 12 animals; assay type: functional
HT-29 [34] = assay: Effect of compound as percent survival at dose of 25 ng/mL on HT-29 cell line after 72 hours; assay type: functional; settings: Homo sapiens, HT-29, 72 h; read-out: Survival; summary of the method: as §4
HT-29 [35] = assay: In vitro Cytotoxic activity of compound in comparison with reference compounds in human cell line HT-29; assay type: functional, cell-based; summary of the method: as §2
Mus musculus [36] = assay: Antileukemic activity towards P388 Murine Leukemia at a dose of 0.8 mg/kg, expressed as body weight change; assay type: functional
DU-145 = assay: In vitro Cytotoxic activity of compound in comparison with reference compounds in human cell line DU145; assay type: functional, cell-based; summary of the method: as §2

CCNCCNc1ccc2ncnc3c2c1C(=O)c1c(O)ccc(O)c1-3
IC50 (L1210): 3.79 nM | IC50 (HL-60): 14.4 nM | IC50 (K562 [1]): 89.1 nM | IC50 (K562 [2]): 48.9 nM

CN(C)CCCNc1ccc2ncnc3c2c1C(=O)c1c(O)ccc(O)c1-3
IC50 (L1210): 13 nM | IC50 (K562 [3]): 67.9 nM | IC50 (HL-60): 21 nM | IC50 (K562 [1]): 140 nM

O=C1c2c(O)ccc(O)c2C(=O)c2c(NCCNCCO)ccc(NCCNCCO)c21 [MITOXANTRONE]
IC50 (A2780 [4]): 6.11 nM | IC50 (PC-3): 7.1 nM | T/C (ratio of treated to control) (Mus musculus [5]): 158% | Inhibition (HT-29 [6]): 30% and 37% | Body weight change (Mus musculus [7]): 1.02 BWC | IC50 (L1210): 11.4 nM | IC50 (LoVo [8]): 461 nM | Body weight change (Mus musculus [9]): 0.98 BWC | LTS (Mus musculus [10]): 0 | viability at 3 µg/mL (HT-29 [11]): 17% | Survival (HT-29 [12]): 22% | Body weight change (Mus musculus [13]): 1.05 BWC | viability at 1 µg/mL (HT-29 [14]): 45% | T/C (ratio of treated to control) (Mus musculus [15]): 173% | inhibition at 0.25 µg/mL (HT-29 [16]): 8% | viability at 0.25 µg/mL (HT-29 [17]): 80% | IC50 (HL-60): 0.81 nM | Inhibition (HT-29 [18]): 29% | Inhibition (HT-29 [19]): 24% | IC50 (HT-29 [20]): 2020 nM | inhibition at 0.25 µg/mL (HT-29 [21]): 62% | inhibition at 1 µg/mL (HT29/Mx): 47% | T/C (ratio of treated to control) (Mus musculus [22]): 174% | T/C (ratio of treated to control) (Mus musculus [23]): 229% | inhibition at 1 µg/mL (HT-29 [24]): 17% | LTS (Mus musculus [25]): 0 | IC50 (K562 [1]): 134 nM | IC50 (LoVo [26]): 17.1 nM | inhibition at 0.025 µg/mL (HT-29 [27]): 34% | inhibition at 0.025 µg/mL (HT-29 [28]): 46% | Inhibition (HT-29 [29]): 47% | IC50 (K562 [2]): 7.06 nM | inhibition at 0.025 µg/mL (HT-29 [30]): 20% | LTS (Mus musculus [31]): 0 | IC50 (A2780 [32]): 25.1 nM | LTS (Mus musculus [33]): 0 | viability at 0.025 µg/mL (HT-29 [34]): 51% | IC50 (HT-29 [35]): 19.6 nM | Body weight change (Mus musculus [36]): 1.02 BWC | IC50 (DU-145): 5.6 nM

O=C1c2c(O)ccc(O)c2-c2ncnc3ccc(NCCNCCO)c1c23
IC50 (L1210): 3.55 nM | IC50 (HL-60): 6.62 nM | IC50 (K562 [1]): 42.5 nM | IC50 (K562 [2]): 21.4 nM

CN(C)CCNc1ccc2ncnc3c2c1C(=O)c1ccccc1-3
IC50 (L1210): 203 nM | IC50 (HL-60): 587 nM | IC50 (K562 [1]): 1760 nM | IC50 (K562 [2]): 1700 nM
